Laboratory results as given in ChEMBL document CHEMBL1135739, “Radiolabeled amino acids for tumor imaging with PET: radiosynthesis and biological evaluation of 2-amino-3-[18F]fluoro-2-methylpropanoic acid and 3-[18F]fluoro-2-methyl-2-(methylamino)propanoic acid” (J Med Chem, 2002).

Key:
Rattus norvegicus [1] = species: Rattus norvegicus; test: Radioactivity distribution in blood of normal fischer rat after injection of [18F]fluoro-2-methylpropanoic acid after 60 min.; format: ADME, organism-based; settings: in vivo, 1 h
Procedure, shortened: (§1)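 Normal male Fischer 344 rats (200–250 g), anesthetized with i.m. ketamine:xylazine (1:1), got ~85 μCi of tracer in 0.3 mL sterile water i.v. via tail-vein catheter. Groups of four were killed at 5, 30, 60 or 120 min. Tissues were weighed and gamma-counted against dose standards, and counts were decay-corrected to %ID/g. Results are mean ± standard error (n = 4), compared by one-way ANOVA.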

Rattus norvegicus [2] = species: Rattus norvegicus; test: Radioactivity distribution in heart of normal fischer rat after injection of [18F]-fluoro-2-methylpropanoic acid after 60 min.; format: ADME, organism-based; settings: in vivo, 1 h; procedure, shortened: as §1
Rattus norvegicus [3] = species: Rattus norvegicus; test: Radioactivity distribution in blood of normal fischer rat after injection of [18F]fluoro-2-methylpropanoic acid after 5 min.; format: ADME, organism-based; settings: in vivo; procedure, shortened: as §1
Rattus norvegicus [4] = species: Rattus norvegicus; test: Radioactivity distribution in kidney of normal fischer rat after injection of [18F]fluoro-2-methylpropanoic acid after 5 min.; format: ADME, organism-based; settings: in vivo
Procedure, shortened: (§2)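 Male Fischer 344 rats (200–250 g), fed ad libitum, anesthetized with intramuscular ketamine:xylazine (1:1, 0.1 mL/100 g). About 85 μCi tracer in 0.3 mL sterile water was given by tail-vein catheter. Groups of four were killed at 5, 30, 60 or 120 min. Tissues were weighed and gamma-counted against dose standards, decay-corrected, and expressed as %ID/g (mean ± standard error).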

Rattus norvegicus [5] = species: Rattus norvegicus; test: Radioactivity distribution in lung of tumor-bearing fischer rat after injection of [18F]-fluoro-2-methylpropanoic acid after 120 min; format: ADME, organism-based; settings: in vivo, 2 h
Procedure, shortened: (§3)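 Male Fischer 344 rats carried intracranial 9L gliosarcoma, stereotactically implanted (4×10^4 cells) and used 17–19 days later. Awake, restrained animals received about 35 μCi tracer in 0.3 mL sterile water via the tail vein and were killed at 5, 60 or 120 min (n = 4–5). Tissues were weighed, gamma-counted, decay-corrected and reported as %ID/g ± standard error.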

Rattus norvegicus [6] = species: Rattus norvegicus; test: Radioactivity distribution in liver of normal fischer rat after injection of [18F]-fluoro-2-methylpropanoic acid after 120 min.; format: ADME, organism-based; settings: in vivo, 2 h; procedure, shortened: as §2
Rattus norvegicus [7] = species: Rattus norvegicus; test: Radioactivity distribution in bone of normal fischer rat after injection of [18F]-fluoro-2-methylpropanoic acid after 30 min.; format: ADME, organism-based, Bone element; settings: in vivo, 0.5 h; procedure, shortened: as §1
Rattus norvegicus [8] = species: Rattus norvegicus; test: Radioactivity distribution in heart of tumor-bearing fischer rat after injection of [18F]fluoro-2-methylpropanoic acid after 5 min; format: ADME, organism-based; settings: in vivo
Procedure, shortened: (§4)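 Male Fischer 344 rats carried intracranial 9L gliosarcoma, implanted stereotactically (4×10^4 cells) and used 17–19 days later. Awake restrained rats got ~35 μCi of tracer in 0.3 mL sterile water by tail-vein injection and were killed at 5, 60 or 120 min. Tissues were weighed and gamma-counted, and counts were decay-corrected to %ID/g. Results are mean ± standard error; n = 4 at 5 and 120 min, n = 5 at 60 min.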

Rattus norvegicus [9] = species: Rattus norvegicus; test: Radioactivity distribution in spleen of tumor-bearing fischer rat after injection of [18F]fluoro-2-methylpropanoic acid after 5 min; format: ADME, organism-based; settings: in vivo
Procedure, shortened: (§5)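 Male Fischer rats had 4×10^4 9L gliosarcoma cells implanted stereotactically into the brain, 3 mm right of midline, 1 mm anterior to bregma, 5 mm deep. They were used 17–19 days later. Awake, restrained rats got ~35 μCi in 0.3 mL sterile water by tail vein and were killed at 5, 60 or 120 min. Tissues, tumor and contralateral brain were gamma-counted, decay-corrected, as %ID/g, mean ± SE, n = 4–5.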

Rattus norvegicus [10] = species: Rattus norvegicus; test: Radioactivity distribution in brain of normal fischer rat after injection of [18F]fluoro-2-methylpropanoic acid after 30 min.; format: ADME, organism-based; settings: in vivo, 0.5 h; procedure, shortened: as §1
Rattus norvegicus [11] = species: Rattus norvegicus; test: Radioactivity distribution in spleen of normal fischer rat after injection of [18F]fluoro-2-methylpropanoic acid after 5 min.; format: ADME, organism-based; settings: in vivo
Procedure, shortened: (§6)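 Male Fischer 344 rats (200–250 g), fed ad libitum, under intramuscular ketamine:xylazine anesthesia, got ~85 μCi radiotracer in 0.3 mL sterile water by tail-vein catheter. Groups of four were killed at 5, 30, 60 or 120 min. Dissected tissues were weighed and gamma-counted with dose standards. Counts were decay-corrected and given as %ID/g, mean ± standard error. Tissues were compared by one-way ANOVA.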

Rattus norvegicus [12] = species: Rattus norvegicus; test: Radioactivity distribution in bone of tumor-bearing fischer rat after injection of [18F]fluoro-2-methylpropanoic acid after 5 min; format: ADME, organism-based, Bone element; settings: in vivo; procedure, shortened: as §4
Rattus norvegicus [13] = species: Rattus norvegicus; test: Radioactivity distribution in bone of tumor-bearing fischer rat after injection of [18F]fluoro-2-methylpropanoic acid after 60 min; format: ADME, organism-based, Bone element; settings: in vivo, 1 h; procedure, shortened: as §4
Rattus norvegicus [14] = species: Rattus norvegicus; test: Radioactivity distribution in testis of normal fischer rat after injection of [18F]fluoro-2-methylpropanoic acid after 60 min.; format: ADME, organism-based; settings: in vivo, 1 h; procedure, shortened: as §6
Rattus norvegicus [15] = species: Rattus norvegicus; test: Radioactivity distribution in bone of normal fischer rat after injection of [18F]fluoro-2-methylpropanoic acid after 60 min.; format: ADME, organism-based, Bone element; settings: in vivo, 1 h; procedure, shortened: as §1
Rattus norvegicus [16] = species: Rattus norvegicus; test: Radioactivity distribution in kidney of tumor-bearing fischer rat after injection of [18F]fluoro-2-methylpropanoic acid after 5 min; format: ADME, organism-based; settings: in vivo; procedure, shortened: as §3
Rattus norvegicus [17] = species: Rattus norvegicus; test: Radioactivity distribution in blood of tumor-bearing fischer rat after injection of [18F]fluoro-2-methylpropanoic acid after 5 min; format: ADME, organism-based; settings: in vivo; procedure, shortened: as §4
Rattus norvegicus [18] = species: Rattus norvegicus; test: Radioactivity distribution in spleen of normal fischer rat after injection of [18F]fluoro-2-methylpropanoic acid after 60 min.; format: ADME, organism-based; settings: in vivo, 1 h; procedure, shortened: as §6
Rattus norvegicus [19] = species: Rattus norvegicus; test: Radioactivity distribution in brain of normal fischer rat after injection of [18F]fluoro-2-methylpropanoic acid after 5 min.; format: ADME, organism-based; settings: in vivo; procedure, shortened: as §1
Rattus norvegicus [20] = species: Rattus norvegicus; test: Radioactivity distribution in liver of normal fischer rat after injection of [18F]fluoro-2-methylpropanoic acid after 30 min.; format: ADME, organism-based; settings: in vivo, 0.5 h; procedure, shortened: as §2
Rattus norvegicus [21] = species: Rattus norvegicus; test: Radioactivity distribution in tumor of tumor-bearing fischer rat after injection of [18F]fluoro-2-methylpropanoic acid after 60 min; format: ADME, organism-based; settings: in vivo, 1 h; procedure, shortened: as §5
Rattus norvegicus [22] = species: Rattus norvegicus; test: Radioactivity distribution in pancreas of normal fischer rat after injection of [18F]fluoro-2-methylpropanoic acid after 5 min.; format: ADME, organism-based; settings: in vivo; procedure, shortened: as §2
Rattus norvegicus [23] = species: Rattus norvegicus; test: Radioactivity distribution in muscle of normal fischer rat after injection of [18F]-fluoro-2-methylpropanoic acid after 60 min.; format: ADME, organism-based, Muscle tissue; settings: in vivo, 1 h; procedure, shortened: as §2
Rattus norvegicus [24] = species: Rattus norvegicus; test: Radioactivity distribution in liver of tumor-bearing fischer rat after injection of [18F]fluoro-2-methylpropanoic acid after 5 min; format: ADME, organism-based; settings: in vivo; procedure, shortened: as §3
Rattus norvegicus [25] = species: Rattus norvegicus; test: Radioactivity distribution in muscle of normal fischer rat after injection of [18F]-fluoro-2-methylpropanoic acid after 5 min.; format: ADME, organism-based, Muscle tissue; settings: in vivo; procedure, shortened: as §2
Rattus norvegicus [26] = species: Rattus norvegicus; test: Radioactivity distribution in bone of normal fischer rat after injection of [18F]fluoro-2-methylpropanoic acid after 5 min.; format: ADME, organism-based, Bone element; settings: in vivo; procedure, shortened: as §1
Rattus norvegicus [27] = species: Rattus norvegicus; test: Radioactivity distribution in spleen of tumor-bearing fischer rat after injection of [18F]fluoro-2-methylpropanoic acid after 120 min; format: ADME, organism-based; settings: in vivo, 2 h; procedure, shortened: as §5
Rattus norvegicus [28] = species: Rattus norvegicus; test: Radioactivity distribution in tumor of tumor-bearing fischer rat after injection of [18F]fluoro-2-methylpropanoic acid after 120 min; format: ADME, organism-based; settings: in vivo, 2 h; procedure, shortened: as §5
Rattus norvegicus [29] = species: Rattus norvegicus; test: Radioactivity distribution in muscle of tumor-bearing fischer rat after injection of [18F]fluoro-2-methylpropanoic acid after 120 min; format: ADME, organism-based, Muscle tissue; settings: in vivo, 2 h; procedure, shortened: as §3
Rattus norvegicus [30] = species: Rattus norvegicus; test: Radioactivity distribution in kidney of normal fischer rat after injection of [18F]fluoro-2-methylpropanoic acid after 60 min.; format: ADME, organism-based; settings: in vivo, 1 h; procedure, shortened: as §2
Rattus norvegicus [31] = species: Rattus norvegicus; test: Radioactivity distribution in blood of normal fischer rat after injection of [18F]fluoro-2-methylpropanoic acid after 30 min.; format: ADME, organism-based; settings: in vivo, 0.5 h; procedure, shortened: as §1
Rattus norvegicus [32] = species: Rattus norvegicus; test: Radioactivity distribution in brain of tumor-bearing fischer rat after injection of [18F]fluoro-2-methylpropanoic acid after 120 min; format: ADME, organism-based; settings: in vivo, 2 h; procedure, shortened: as §4
Rattus norvegicus [33] = species: Rattus norvegicus; test: Radioactivity distribution in kidney of normal fischer rat after injection of [18F]fluoro-2-methylpropanoic acid after 120 min.; format: ADME, organism-based; settings: in vivo, 2 h; procedure, shortened: as §1
Rattus norvegicus [34] = species: Rattus norvegicus; test: Radioactivity distribution in testis of normal fischer rat after injection of [18F]fluoro-2-methylpropanoic acid after 30 min.; format: ADME, organism-based; settings: in vivo, 0.5 h; procedure, shortened: as §6

CC(N)(C[18F])C(=O)O.Cl (centres undefined)
ID/g (Rattus norvegicus [1]): 0.22% | ID/g (Rattus norvegicus [2]): 0.28% | ID/g (Rattus norvegicus [3]): 0.53% | ID/g (Rattus norvegicus [4]): 6.36% | ID/g (Rattus norvegicus [5]): 0.24% | ID/g (Rattus norvegicus [6]): 0.48% | ID/g (Rattus norvegicus [7]): 0.22% | ID/g (Rattus norvegicus [8]): 0.4% | ID/g (Rattus norvegicus [9]): 0.72% | ID/g (Rattus norvegicus [10]): 0.05% | ID/g (Rattus norvegicus [11]): 0.83% | ID/g (Rattus norvegicus [12]): 0.38% | ID/g (Rattus norvegicus [13]): 0.25% | ID/g (Rattus norvegicus [14]): 0.12% | ID/g (Rattus norvegicus [15]): 0.19% | ID/g (Rattus norvegicus [16]): 8.66% | ID/g (Rattus norvegicus [17]): 0.72% | ID/g (Rattus norvegicus [18]): 0.5% | ID/g (Rattus norvegicus [19]): 0.04% | ID/g (Rattus norvegicus [20]): 0.56% | ID/g (Rattus norvegicus [21]): 1.96% | ID/g (Rattus norvegicus [22]): 3.46% | ID/g (Rattus norvegicus [23]): 0.26% | ID/g (Rattus norvegicus [24]): 0.77% | ID/g (Rattus norvegicus [25]): 0.22% | ID/g (Rattus norvegicus [26]): 0.27% | ID/g (Rattus norvegicus [27]): 0.32% | ID/g (Rattus norvegicus [28]): 1.87% | ID/g (Rattus norvegicus [29]): 0.21% | ID/g (Rattus norvegicus [30]): 4.74% | ID/g (Rattus norvegicus [31]): 0.25% | ID/g (Rattus norvegicus [32]): 0.05% | ID/g (Rattus norvegicus [33]): 2.97% | ID/g (Rattus norvegicus [34]): 0.1%
